Data on 30 molecules can be found in ChEMBL document CHEMBL3596088, “Deepening the Topology of the Translocator Protein Binding Site by Novel N,N-Dialkyl-2-arylindol-3-ylglyoxylamides” (J Med Chem, 2015).

One test is filed under the species Rattus norvegicus. Briefly: Inhibition of [3H]flumazenil binding to benzodiazepine receptor in rat cerebral cortex membranes at 10 uM incubated for 90 mins. In kind it is cell membranes. The settings on record: Membrane. In a few lines:
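Crude rat cerebral cortex membrane fraction from differential centrifugation, washed to remove endogenous GABA. Incubated with 0.4 nM [3H]Ro15-1788 (flumazenil) for 90 min at 0 °C in 50 mM Tris-citrate, pH 7.4. Test compound at 10 μM; result given as percent inhibition of binding.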

The target in the next test is Translocator protein (Rattus norvegicus, UniProt P16257). Briefly: Inhibition of [3H]PK11195 binding to TSPO in rat kidney mitochondrial membranes. Format: cell membranes.
Translocator protein, sequence (P16257 whole entry, looked up): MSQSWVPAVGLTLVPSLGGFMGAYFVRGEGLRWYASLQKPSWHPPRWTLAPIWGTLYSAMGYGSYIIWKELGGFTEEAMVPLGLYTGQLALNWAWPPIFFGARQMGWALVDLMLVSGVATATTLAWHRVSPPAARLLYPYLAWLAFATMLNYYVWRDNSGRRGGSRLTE

pKi: −log10 of the molar value.

By inhibition is commonly meant the drop in the measured response relative to a control, in per cent. Low values mean a response near the control, high ones a response far below the control. The term pKi denotes the negative decadic logarithm of the Ki, by convention in mol/L. Higher therefore signals a low Ki. Take `CCCCCCN(CCCCCC)C(=O)C(=O)c1c(-c2ccc(O)cc2)[nH]c2ccccc12`: in the test filed under Rattus norvegicus, the inhibition came to 0%. On Translocator protein, the pKi was 8.20.

Turning to `CCCN(CCC)C(=O)C(=O)c1c(-c2ccc(N)cc2)[nH]c2ccccc12`, in the test listed under Rattus norvegicus, the inhibition is 0%. Moreover, the negative-log Ki (pKi) on Translocator protein is 7.35.

Molecule `CCN(Cc1ccccc1)C(=O)C(=O)c1c(-c2ccc3ccccc3c2)[nH]c2ccccc12` registered an inhibition in the test filed under Rattus norvegicus of 0%. For the same molecule, the pKi at Translocator protein was 9.29.

In turn, `CCCN(CCC)C(=O)C(=O)c1c(-c2ccc(C(=O)OC)cc2)[nH]c2ccccc12` showed an inhibition in the test filed under Rattus norvegicus of 0%. In addition, the negative logarithm of the Ki (pKi) on Translocator protein is 8.51.

For `CCCCN(CCCC)C(=O)C(=O)c1c(-c2ccc(C(=O)O)cc2)[nH]c2ccccc12`, the inhibition in the test listed under Rattus norvegicus worked out at 0%. On Translocator protein, this molecule had a pKi of 6.39.

`CCCCN(CCCC)C(=O)C(=O)c1c(-c2ccsc2)[nH]c2ccccc12`: the inhibition in the test listed under Rattus norvegicus was determined as 0%. The molecule also gave a pKi on Translocator protein of 8.55.

In the test filed under Rattus norvegicus, `CCCCN(CCCC)C(=O)C(=O)c1c(-c2ccc(OC)cc2)[nH]c2ccccc12` yielded an inhibition of 0%. This molecule also gave a negative-log Ki (pKi) at Translocator protein of 7.69.

`CCCCCCN(CCCCCC)C(=O)C(=O)c1c(-c2ccc(-c3ccccc3)cc2)[nH]c2ccccc12` displayed an inhibition in the test listed under Rattus norvegicus of 0%. Further, on Translocator protein, the negative-log Ki (pKi) is 8.74.

Molecule `CN1C(=O)CN=C(c2ccc(Cl)cc2)c2cc(Cl)ccc21` had an inhibition in the test filed under Rattus norvegicus of 0%.

For the molecule `CCCCCCN(CCCCCC)C(=O)C(=O)c1c(-c2ccc(C(=O)O)cc2)[nH]c2ccccc12`, the inhibition in the test listed under Rattus norvegicus is 0%. In addition, at Translocator protein, the negative logarithm of the Ki (pKi) is 6.74.

The molecule `CCCN(CCC)C(=O)C(=O)c1c(-c2ccc(OC)cc2)[nH]c2ccccc12` gave an inhibition in the test listed under Rattus norvegicus of 0%. The pKi at Translocator protein is 8.24.

In turn, `CCCN(CCC)C(=O)C(=O)c1c(-c2ccc(O)cc2)[nH]c2ccccc12` returned an inhibition in the test listed under Rattus norvegicus of 0%. The negative logarithm of the Ki (pKi) at Translocator protein was 7.79.

On to `CCCCN(CCCC)C(=O)C(=O)c1c(-c2ccc(O)cc2)[nH]c2ccccc12`, for which the inhibition in the test filed under Rattus norvegicus was 0%. In addition, at Translocator protein, the negative logarithm of the Ki (pKi) was 7.59.

In the case of `CCCCCCN(CCCCCC)C(=O)C(=O)c1c(-c2ccsc2)[nH]c2ccccc12`, in the test filed under Rattus norvegicus, the inhibition amounted to 0%. This molecule gave a pKi on Translocator protein of 9.05.

`CCCCCCN(CCCCCC)C(=O)C(=O)c1c(-c2ccc3ccccc3c2)[nH]c2ccccc12` came in with an inhibition in the test listed under Rattus norvegicus of 0%. At Translocator protein, the negative-log Ki (pKi) was 9.28.

`CCCCN(CCCC)C(=O)C(=O)c1c(-c2ccc(C(=O)OC)cc2)[nH]c2ccccc12` returned an inhibition in the test filed under Rattus norvegicus of 0%. Besides, at Translocator protein, the negative-log Ki (pKi) is 8.57.

The molecule `CCCN(CCC)C(=O)C(=O)c1c(-c2ccc(C(=O)O)cc2)[nH]c2ccccc12` displayed an inhibition in the test filed under Rattus norvegicus of 0%. The molecule also had a pKi on Translocator protein of 6.46.

As for `CCCN(CCC)C(=O)C(=O)c1c(-c2ccc3ccccc3c2)[nH]c2ccccc12`, in the test filed under Rattus norvegicus, the inhibition was determined as 0%.

In turn, `CCCCN(CCCC)C(=O)C(=O)c1c(-c2ccc3ccccc3c2)[nH]c2ccccc12` showed an inhibition in the test filed under Rattus norvegicus of 0%. Also, the pKi at Translocator protein was 9.27.

In the case of `CCCCN(CC)C(=O)C(=O)c1c(-c2ccc3ccccc3c2)[nH]c2ccccc12`, the inhibition in the test filed under Rattus norvegicus came to 0%. In addition, the negative logarithm of the Ki (pKi) at Translocator protein was 9.29.

In the test filed under Rattus norvegicus, `CCCCN(C)C(=O)C(=O)c1c(-c2ccc3ccccc3c2)[nH]c2ccccc12` had an inhibition of 0%. On Translocator protein, this molecule showed a pKi of 9.25.

In the test filed under Rattus norvegicus, `CCCCCCN(CCCCCC)C(=O)C(=O)c1c(-c2ccc(N)cc2)[nH]c2ccccc12` displayed an inhibition of 0%. The same molecule had a pKi on Translocator protein of 8.38.

The molecule `CCCCCN(C)C(=O)C(=O)c1c(-c2ccc3ccccc3c2)[nH]c2ccccc12` had an inhibition in the test listed under Rattus norvegicus of 0%. Also, the negative logarithm of the Ki (pKi) at Translocator protein was 9.43.

Molecule `CCC(C)N(C)C(=O)c1cc2ccccc2c(-c2ccccc2Cl)n1` (configuration not stated) came in with an inhibition in the test filed under Rattus norvegicus of 0%.

`CCCCN(CCCC)C(=O)C(=O)c1c(-c2ccc(-c3ccccc3)cc2)[nH]c2ccccc12` gave an inhibition in the test filed under Rattus norvegicus of 0%. At Translocator protein, this molecule gave a negative-log Ki (pKi) of 8.26.

`CCCCCCN(CCCCCC)C(=O)C(=O)c1c(-c2ccc(C(=O)OC)cc2)[nH]c2ccccc12` gave an inhibition in the test filed under Rattus norvegicus of 0%. The pKi at Translocator protein is 8.48.

In turn, `CCCCCCN(CCCCCC)C(=O)C(=O)c1c(-c2ccc(OC)cc2)[nH]c2ccccc12` returned an inhibition in the test filed under Rattus norvegicus of 0%. The molecule further had a pKi at Translocator protein of 8.40.

As for `CCCN(CCC)C(=O)C(=O)c1c(-c2ccsc2)[nH]c2ccccc12`, the inhibition in the test filed under Rattus norvegicus worked out at 0%. The molecule also gave a pKi at Translocator protein of 8.92.

Molecule `CCCN(CCC)C(=O)C(=O)c1c(-c2ccc(-c3ccccc3)cc2)[nH]c2ccccc12` had an inhibition in the test listed under Rattus norvegicus of 0%. Also, the pKi at Translocator protein is 9.28.

With `CCCCN(CCCC)C(=O)C(=O)c1c(-c2ccc(N)cc2)[nH]c2ccccc12`, the inhibition in the test filed under Rattus norvegicus was determined as 0%. The same molecule had a pKi on Translocator protein of 6.88.
